Measurements reported in PubChem BioAssay AID463147 (The Scripps Research Institute Molecular Screening Center, 2010).
Activity calls are given as the source filed them.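 The calls were made as follows: active = fold change below 0.7, the computed hit cutoff; inactive = the rest.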

The compounds below were run against Nuclear receptor ROR-gamma (Homo sapiens) (UniProt P51449) (assay: RORγ-driven luciferase suppression – cell-based, luminescence, single concentration, HEK293T GAL4-RORg, selectivity assay for RORA inverse agonist project, late-stage follow-up (AID 463147)). Details: HEK293T GAL4-RORg LBD luciferase reporter, 18-24 h; at 10 µM; stronger effect = lower value.
Chain of Nuclear receptor ROR-gamma (Homo sapiens) (P51449 whole entry, looked up, the tested form may be a part): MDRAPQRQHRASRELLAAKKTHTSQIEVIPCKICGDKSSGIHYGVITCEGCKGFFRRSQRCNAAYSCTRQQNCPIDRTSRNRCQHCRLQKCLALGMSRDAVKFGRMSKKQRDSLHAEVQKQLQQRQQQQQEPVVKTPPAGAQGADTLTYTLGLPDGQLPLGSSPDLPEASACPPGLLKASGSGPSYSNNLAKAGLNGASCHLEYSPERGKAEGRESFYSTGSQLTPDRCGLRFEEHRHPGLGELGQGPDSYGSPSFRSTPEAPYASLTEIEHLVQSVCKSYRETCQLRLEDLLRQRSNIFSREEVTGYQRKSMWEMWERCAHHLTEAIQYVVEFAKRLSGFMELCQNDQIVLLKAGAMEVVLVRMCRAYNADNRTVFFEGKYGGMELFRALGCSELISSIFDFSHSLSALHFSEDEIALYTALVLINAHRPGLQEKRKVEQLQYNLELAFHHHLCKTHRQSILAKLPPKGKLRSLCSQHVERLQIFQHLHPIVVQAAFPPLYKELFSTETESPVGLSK
Outline: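 Material: transfected HEK293T, GAL4-RORγ LBD and UAS-luciferase reporter; incubation: 20 h compound exposure, cells replated 24 h post-transfection; dosing: single nominal concentration of 10 µM per compound; technique: luciferase luminescence from UAS reporter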

Fold change, inactive:
O=C(Nc1ccc(C(O)(C(F)(F)F)C(F)(F)F)cc1)c1ccc(F)cc1Cl 0.974
O=C(Nc1ccc(C(O)(C(F)(F)F)C(F)(F)F)cc1)c1ccc(F)cc1F 1.23
O=S(=O)(Nc1ccc(C(O)(C(F)(F)F)C(F)(F)F)cc1)c1cccs1 0.91
O=C(Nc1ccc(C(O)(C(F)(F)F)C(F)(F)F)cc1)c1ccc(Cl)cc1 0.873
O=C(Nc1ccc(C(O)(C(F)(F)F)C(F)(F)F)cc1)c1c(F)cccc1F 1.06
O=C(Nc1ccc(C(O)(C(F)(F)F)C(F)(F)F)cc1)c1ccccc1C(F)(F)F 0.897
